Results taken from ChEMBL document CHEMBL3352225, “Bioreductively Activated Reactive Oxygen Species (ROS) Generators as MRSA Inhibitors” (ACS Med Chem Lett, 2014).
Converted amounts (≈) assume the structure as drawn. “And” between values parts separate entries of the source, which are not always exact repeats. Equal values may be shown once. Blank lines part the entries; values can stand above or below the molecule they belong to. The source made the active and inactive calls. The calls are words filed in the database; no cut-off is given here.

Legend:
[1] = tested on: Staphylococcus aureus; test: Antimicrobial activity against methicillin-sensitive Staphylococcus aureus ATCC 29213 after 18 to 20 hrs by microbroth dilution technique; assay type: functional
Outline: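 MIC taken as the lowest concentration that prevents visible bacterial growth of MSSA 29213, reported in μg/mL.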

[2] = tested on: Staphylococcus aureus; test: Antimicrobial activity against Staphylococcus aureus assessed as extracellular H2O2 generation at 2 ug/ml measured after 60 mins by Amplex Red-based fluorescence assay; assay type: functional, organism-based
Outline: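 S. aureus cells were exposed to compound for 60 min, and H2O2 released into the medium was quantified by Amplex Red fluorescence as a surrogate marker for intracellular ROS. Untreated bacteria served as the control.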

[3] = tested on: Staphylococcus aureus; test: Antimicrobial activity against methicillin-sensitive Staphylococcus aureus ATCC 29213 assessed as intracellular oxidative species generation at 0.5 ug/ml measured after 1 hr by dichlorofluorescein-diacetate fluorescence assay; assay type: functional, organism-based
[4] = tested on: Staphylococcus aureus; test: Antimicrobial activity against Staphylococcus aureus assessed as intracellular superoxide generation measured as formation of 2-OH-E+ measured after 1 hr by dihydroethidium assay; assay type: functional, organism-based
Outline: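 Intact S. aureus cells were incubated with DHE across a range of compound concentrations. Products were 2-hydroxyethidium (2-OH-E+), which is superoxide-specific, and ethidium (E+), which comes from nonspecific oxidation. Untreated bacteria served as the control.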

[5] = tested on: Staphylococcus aureus; test: Antimicrobial activity against methicillin-resistant Staphylococcus aureus E288 after 18 to 20 hrs by microbroth dilution technique; assay type: functional
Outline: (§1)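 Broth microdilution MIC, taken as the lowest concentration preventing visible growth. MRSA 33591 was the reference strain and the others were clinical MRSA isolates. Vancomycin was tested alongside as comparator. Values are reported in μg/mL and μM.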

[6] = tested on: Staphylococcus aureus; test: Antimicrobial activity against methicillin-resistant Staphylococcus aureus B853 after 18 to 20 hrs by microbroth dilution technique; assay type: functional; outline: as §1
[7] = tested on: Staphylococcus aureus; test: Antimicrobial activity against methicillin-sensitive Staphylococcus aureus ATCC 29213 assessed as growth inhibition at 8 times MIC measured over 3 hrs in presence of thiourea; assay type: functional, organism-based
[8] = tested on: Staphylococcus aureus; test: Antimicrobial activity against methicillin-resistant Staphylococcus aureus 7419 after 18 to 20 hrs by microbroth dilution technique; assay type: functional; outline: as §1
[9] = tested on: Staphylococcus aureus; test: Antimicrobial activity against methicillin-resistant Staphylococcus aureus 7386 after 18 to 20 hrs by microbroth dilution technique; assay type: functional; outline: as §1
[10] = H2O2 generation in buffer at pH 7.4 at 2 ug/ml measured after 5 mins by Amplex Red-based fluorescence assay in presence of DT-diaphorase
[11] = tested on: Staphylococcus aureus; test: Antimicrobial activity against methicillin-resistant Staphylococcus aureus B19506 after 18 to 20 hrs by microbroth dilution technique; assay type: functional; outline: as §1
[12] = tested on: Staphylococcus aureus; test: Antimicrobial activity against methicillin-resistant Staphylococcus aureus 33591 after 18 to 20 hrs by microbroth dilution technique; assay type: functional; outline: as §1
[13] = tested on: Staphylococcus aureus; test: Induction of DNA damage in methicillin-sensitive Staphylococcus aureus ATCC 29213 assessed as upregulation of RecA expression at 6.7 times MIC measured after 120 mins by PCR analysis; assay type: functional, organism-based
[14] = tested on: Staphylococcus aureus; test: Antimicrobial activity against methicillin-resistant Staphylococcus aureus K-1 after 18 to 20 hrs by microbroth dilution technique; assay type: functional; outline: as §1
[15] = tested on: Staphylococcus aureus; test: Antimicrobial activity against methicillin-resistant Staphylococcus aureus E9902 after 18 to 20 hrs by microbroth dilution technique; assay type: functional; outline: as §1
[16] = Superoxide generation in buffer at pH 7.4 assessed as formation of 2-OH-E+ at 200 to 500 ug/ml measured after 10 mins by dihydroethidium assay in presence of DT-diaphorase
Outline: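 Compound was incubated with NQO1 (DT-diaphorase). The DHE-derived products 2-OH-E+ (superoxide-specific) and E+ (nonspecific oxidation) were separated and quantified by HPLC. The control was compound in pH 7.4 buffer without enzyme.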

[17] = tested on: Staphylococcus aureus; test: Antimicrobial activity against methicillin-resistant Staphylococcus aureus B21838 after 18 to 20 hrs by microbroth dilution technique; assay type: functional; outline: as §1
[18] = tested on: Staphylococcus aureus; test: Antimicrobial activity against methicillin-resistant Staphylococcus aureus 7425 after 18 to 20 hrs by microbroth dilution technique; assay type: functional; outline: as §1
[19] = tested on: Staphylococcus aureus; test: Antimicrobial activity against methicillin-resistant Staphylococcus aureus B0085 after 18 to 20 hrs by microbroth dilution technique; assay type: functional; outline: as §1
[20] = tested on: Staphylococcus aureus; test: Antimicrobial activity against methicillin-resistant Staphylococcus aureus E151 after 18 to 20 hrs by microbroth dilution technique; assay type: functional; outline: as §1
[21] = Cytotoxicity against human A549 cells after 72 hrs by MTT assay; assay type: cell-based
[22] = Selectivity index, ratio of GI50 for human A549 cells to MIC for methicillin-resistant Staphylococcus aureus 33591
[23] = Superoxide generation in buffer at pH 7.4 at 25 uM measured at 1 min interval for 4 mins by luminol-based chemiluminescence assay in presence of DT-diaphorase
Outline: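 Superoxide from compound plus NQO1 (DT-diaphorase) was followed as a time course by luminol chemiluminescence. The control was compound alone in pH 7.4 buffer.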

Structure (SMILES): C[C@@H]1O[C@@H]1P(=O)(O)O [FOSFOMYCIN]
MIC [1]: 8 µg/mL (≈ 57.9 µM)

Structure (SMILES): COC(=O)Cn1c2c(c3ccccc3c1=O)C(=O)c1ccccc1C2=O
MIC [1]: > 32 µg/mL

Structure (SMILES): C=CCn1c2c(c3ccccc3c1=O)C(=O)c1ccccc1C2=O
MIC [1]: > 32 µg/mL

Structure (SMILES): O=C1c2ccccc2C(=O)c2c1c1ccccc1c(=O)n2C1CCCCC1
MIC [1]: > 32 µg/mL

Structure (SMILES): Cn1c2c(c3ccccc3c1=O)C(=O)c1ccccc1C2=O
MIC [1]: 1 µg/mL (≈ 3.46 µM)

Structure (SMILES): COc1cc(Cn2c3c(c4ccccc4c2=O)C(=O)c2ccccc2C3=O)cc(OC)c1OC
MIC [1]: 8 µg/mL (≈ 17.6 µM)

Structure (SMILES): C#CCn1c2c(c3ccccc3c1=O)C(=O)c1ccccc1C2=O
Activity [2]: Active | Activity [3]: Active | Activity [4]: Dose-dependent effect | MIC [5]: 0.5 µg/mL and 1.6 µM | MIC [6]: 1 µg/mL and 3.19 µM | growth inhibition (GI) [7]: inactive | MIC [8]: 0.12 µg/mL and 0.38 µM | MIC [9]: 1 µg/mL and 3.19 µM | Activity [10]: Active | MIC [11]: 0.06 µg/mL and 0.19 µM | MIC [12]: 0.5 µg/mL and 1.6 µM | Activity [13]: Active | MIC [14]: 0.25 µg/mL and 0.8 µM | MIC [15]: 0.5 µg/mL and 1.6 µM | Activity [16]: Active | MIC [17]: 0.5 µg/mL and 1.6 µM | MIC [18]: 0.12 µg/mL and 0.38 µM | MIC [19]: 0.5 µg/mL and 1.6 µM | MIC [20]: 0.5 µg/mL and 1.6 µM | MIC [1]: 0.5 µg/mL (≈ 1.6 µM) | GI50 at 72 h [21]: 8.6 µM | Selectivity Index [22]: >5 | Activity [23]: Active

Structure (SMILES): NC[C@H]1O[C@H](O[C@H]2[C@H](O)[C@@H](O[C@H]3O[C@H](CO)[C@@H](O)[C@H](N)[C@H]3O)[C@H](N)C[C@@H]2N)[C@H](N)C[C@@H]1O [TOBRAMYCIN]
MIC [1]: 1 µg/mL (≈ 2.14 µM)

Structure (SMILES): CN[C@H](CC(C)C)C(=O)N[C@H]1C(=O)N[C@@H](CC(N)=O)C(=O)N[C@H]2C(=O)N[C@H]3C(=O)N[C@H](C(=O)N[C@H](C(=O)O)c4cc(O)cc(O)c4-c4cc3ccc4O)[C@H](O)c3ccc(c(Cl)c3)Oc3cc2cc(c3O[C@@H]2O[C@H](CO)[C@@H](O)[C@H](O)[C@H]2O[C@H]2C[C@](C)(N)[C@H](O)[C@H](C)O2)Oc2ccc(cc2Cl)[C@H]1O [VANCOMYCIN]
MIC [18]: 0.12 µg/mL (≈ 0.0828 µM)

Structure (SMILES): CCCn1c2c(c3ccccc3c1=O)C(=O)c1ccccc1C2=O
MIC [1]: > 32 µg/mL

Next, values leading:

MIC [1]: > 32 µg/mL
Structure (SMILES): O=C1c2ccccc2C(=O)c2c1c1ccccc1c(=O)n2Cc1ccccc1

MIC [1]: > 32 µg/mL
Structure (SMILES): O=C1c2ccccc2C(=O)c2c1c1ccccc1c(=O)n2Cc1ccccc1C(F)(F)F

MIC [1]: > 32 µg/mL
Structure (SMILES): CCn1c2c(c3ccccc3c1=O)C(=O)c1ccccc1C2=O

MIC [1]: > 32 µg/mL
Structure (SMILES): O=C1c2ccccc2C(=O)c2c1c1ccccc1c(=O)n2Cc1ccc(C(F)(F)F)cc1

MIC [1]: > 32 µg/mL
Structure (SMILES): O=C1c2ccccc2C(=O)c2c1c1ccccc1c(=O)n2Cc1ccc(Cl)cc1

MIC [1]: 8 µg/mL (≈ 19.5 µM)
Structure (SMILES): O=C1c2ccccc2C(=O)c2c1c1ccccc1c(=O)n2Cc1ccc([N+](=O)[O-])cc1

MIC [1]: 32 µg/mL (≈ 80.9 µM)
Structure (SMILES): COc1ccc(Cn2c3c(c4ccccc4c2=O)C(=O)c2ccccc2C3=O)cc1
